Experimental data from ChEMBL document CHEMBL1781906, “New quinolin-4-yl-1,2,3-triazoles carrying amides, sulphonamides and amidopiperazines as potential antitubercular agents” (2011).
Converted amounts (≈) assume the structure as drawn.

Columns and labels:
Format in all cases: functional
[1] = test system: Mycobacterium tuberculosis; assay: Antimycobacterial activity against Mycobacterium tuberculosis H37Rv ATCC 27294 after 7 days by resazurin method; conditions: H37Rv ATCC 27294, 168 h
Outline: (§1)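 H37Rv was grown in Middlebrook 7H9 broth with 10% OADC, diluted to McFarland 2 in the same medium, and added to fresh medium in 96-well plates with compound. Compounds were tested at 1, 10 and 100. The dye turned pink in controls after […] at 37 °C.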

[2] = test system: Staphylococcus aureus; assay: Antibacterial activity against Staphylococcus aureus ATCC 25923 after 18 to 24 hrs by serial plate dilution method
[3] = test system: Pseudomonas aeruginosa; assay: Antibacterial activity against Pseudomonas aeruginosa ATCC 27853 after 18 to 24 hrs by […]
[4] = test system: Streptococcus pyogenes; assay: Antibacterial activity against Streptococcus pyogenes after 18 to 24 hrs by serial plate dilution method
[5] = test system: Mycolicibacterium fortuitum; assay: Antimycobacterial activity against Mycobacterium fortuitum ATCC 19542 after 7 days by resazurin method; conditions: ATCC 19542, 168 h
Outline: (§2)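 MIC was determined by resazurin microplate assay. Resazurin turns from blue to pink when reduced by viable cells, and wells with no colour change were scored as inhibited. Isoniazid and rifampicin were reference drugs.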

[6] = test system: Escherichia coli; assay: Antibacterial activity against Escherichia coli ATCC 25922 after 18 to 24 hrs by […]
[7] = test system: Mycobacterium tuberculosis; assay: Antimycobacterial activity against Mycobacterium tuberculosis H37Rv ATCC 27294 assessed as inhibition of bacterial growth at 1 to 100 ug/ml after 7 days by resazurin method; outline: as §1
[8] = test system: Klebsiella pneumoniae; assay: Antibacterial activity against Klebsiella pneumoniae after 18 to 24 hrs by […]
[9] = test system: Mycolicibacterium smegmatis; assay: Antimycobacterial activity against Mycobacterium smegmatis ATCC 19420 after 7 days by resazurin method; conditions: ATCC 19420, 168 h; outline: as §2

Row | SMILES | MIC [1] [µg/mL] | MIC [2] [µg/mL] | MIC [3] [µg/mL] | MIC [4] [µg/mL] | MIC [5] [µg/mL] | MIC [6] [µg/mL] | inhibition (INH) [7] [%] | MIC [8] [µg/mL] | MIC [9] [µg/mL]
1 | COc1ccc2nc(C)cc(-n3cc(CNC(=O)c4ccc(C(F)(F)F)cc4)nn3)c2c1 | 0.625 (≈ 1.42 µM) | 0.4 (≈ 0.906 µM) | 0.4 (≈ 0.906 µM) | 0.2 (≈ 0.453 µM) | 5 (≈ 11.3 µM) | 0.4 (≈ 0.906 µM) | 95 | 0.2 (≈ 0.453 µM) | 10 (≈ 22.7 µM)
2 | COc1ccc2nc(C)cc(-n3cc(CNC(=O)c4ccc(C)cc4)nn3)c2c1 | 100 (≈ 258 µM) | 1.6 (≈ 4.13 µM) | 6.25 (≈ 16.1 µM) | 0.8 (≈ 2.06 µM) | 100 (≈ 258 µM) | 3.12 (≈ 8.05 µM) |  | 3.12 (≈ 8.05 µM) | 100 (≈ 258 µM)
3 | COc1ccc(C(=O)N2CCN(Cc3cn(-c4cc(C)nc5ccc(OC)cc45)nn3)CC2)cc1 | 0.625 (≈ 1.32 µM) | 0.8 (≈ 1.69 µM) | 3.12 (≈ 6.6 µM) | 1.6 (≈ 3.39 µM) | 10 (≈ 21.2 µM) | 0.4 (≈ 0.846 µM) | 90 | 1.6 (≈ 3.39 µM) | 5 (≈ 10.6 µM)
4 | NNC(=O)c1ccncc1 [ISONIAZID] | 0.7 (≈ 5.1 µM) |  |  |  | 12.5 (≈ 91.1 µM) |  | 95 |  | 50 (≈ 365 µM)
5 | CO[C@H]1/C=C/O[C@@]2(C)Oc3c(C)c(O)c4c(O)c(c(/C=N/N5CCN(C)CC5)c(O)c4c3C2=O)NC(=O)/C(C)=C\C=C\[C@H](C)[C@H](O)[C@@H](C)[C@@H](O)[C@@H](C)[C@H](OC(C)=O)[C@@H]1C [RIFAMPIN] | 0.5 (≈ 0.608 µM) |  |  |  | 1.5 (≈ 1.82 µM) |  | 95 |  | 1.5 (≈ 1.82 µM)
6 | COc1ccc2nc(C)cc(-n3cc(CN4CCN(C(=O)c5ccc(F)cc5)CC4)nn3)c2c1 | 1 (≈ 2.17 µM) | 0.8 (≈ 1.74 µM) | 1.6 (≈ 3.47 µM) | 0.4 (≈ 0.869 µM) | 10 (≈ 21.7 µM) | 0.8 (≈ 1.74 µM) | 90 | 0.8 (≈ 1.74 µM) | 1 (≈ 2.17 µM)
7 | COc1ccc(S(=O)(=O)NCc2cn(-c3cc(C)nc4ccc(OC)cc34)nn2)cc1 | 0.625 (≈ 1.42 µM) | 6.25 (≈ 14.2 µM) | 1.6 (≈ 3.64 µM) | 1.6 (≈ 3.64 µM) | 10 (≈ 22.8 µM) | 3.12 (≈ 7.1 µM) | 90 | 1.6 (≈ 3.64 µM) | 10 (≈ 22.8 µM)
8 | COc1ccc2nc(C)cc(-n3cc(CNC(C)=O)nn3)c2c1 | 0.625 (≈ 2.01 µM) | 0.4 (≈ 1.28 µM) | 0.2 (≈ 0.642 µM) | 0.2 (≈ 0.642 µM) | 10 (≈ 32.1 µM) | 0.1 (≈ 0.321 µM) | 95 | 0.1 (≈ 0.321 µM) | 10 (≈ 32.1 µM)
9 | COc1ccc2nc(C)cc(-n3cc(CNS(=O)(=O)c4ccc(F)cc4)nn3)c2c1 | 1 (≈ 2.34 µM) | 0.4 (≈ 0.936 µM) | 0.8 (≈ 1.87 µM) | 0.4 (≈ 0.936 µM) | 100 (≈ 234 µM) | 3.12 (≈ 7.3 µM) | 85 | 3.12 (≈ 7.3 µM) | 100 (≈ 234 µM)
10 | COc1ccc2nc(C)cc(-n3cc(CN4CCN(C(=O)c5ccccc5Cl)CC4)nn3)c2c1 | 10 (≈ 21 µM) | 3.12 (≈ 6.54 µM) | 3.12 (≈ 6.54 µM) | 3.12 (≈ 6.54 µM) | 100 (≈ 210 µM) | 6.25 (≈ 13.1 µM) |  | 3.12 (≈ 6.54 µM) | 100 (≈ 210 µM)
11 | CCc1ccc(S(=O)(=O)NCc2cn(-c3cc(C)nc4ccc(OC)cc34)nn2)cc1 | 100 (≈ 229 µM) | 6.25 (≈ 14.3 µM) | 12.5 (≈ 28.6 µM) | 6.25 (≈ 14.3 µM) | 100 (≈ 229 µM) | 6.25 (≈ 14.3 µM) |  | 6.25 (≈ 14.3 µM) | 100 (≈ 229 µM)
12 | COc1ccc2nc(C)cc(-n3cc(CN4CCN(C(=O)C5CC5)CC4)nn3)c2c1 | 5 (≈ 12.3 µM) | 0.8 (≈ 1.97 µM) | 0.4 (≈ 0.984 µM) | 0.4 (≈ 0.984 µM) | 100 (≈ 246 µM) | 0.4 (≈ 0.984 µM) | 90 | 0.2 (≈ 0.492 µM) | 100 (≈ 246 µM)
13 | COc1ccc2nc(C)cc(-n3cc(CNC(=O)c4ccccc4F)nn3)c2c1 | 1 (≈ 2.55 µM) | 0.8 (≈ 2.04 µM) | 0.4 (≈ 1.02 µM) | 0.2 (≈ 0.511 µM) | 100 (≈ 255 µM) | 0.4 (≈ 1.02 µM) | 90 | 0.2 (≈ 0.511 µM) | 100 (≈ 255 µM)
14 | O=C(O)c1cn(C2CC2)c2cc(N3CCNCC3)c(F)cc2c1=O [CIPROFLOXACIN] |  | 1 (≈ 3.02 µM) | 0.4 (≈ 1.21 µM) | 0.4 (≈ 1.21 µM) |  |  |  | 0.05 (≈ 0.151 µM) | 
15 | COc1ccc2nc(C)cc(-n3cc(CNS(=O)(=O)c4ccccc4)nn3)c2c1 | 100 (≈ 244 µM) | 12.5 (≈ 30.5 µM) | 6.25 (≈ 15.3 µM) | 6.25 (≈ 15.3 µM) | 100 (≈ 244 µM) | 6.25 (≈ 15.3 µM) |  | 6.25 (≈ 15.3 µM) | 100 (≈ 244 µM)
16 | COc1ccc2nc(C)cc(-n3cc(CN4CCN(C(=O)c5ccc(Cl)c(Cl)c5)CC4)nn3)c2c1 | 5 (≈ 9.78 µM) | 6.25 (≈ 12.2 µM) | 0.8 (≈ 1.56 µM) | 0.8 (≈ 1.56 µM) | 100 (≈ 196 µM) | 3.12 (≈ 6.1 µM) | 85 | 0.8 (≈ 1.56 µM) | 100 (≈ 196 µM)
